ChEMBL document CHEMBL1155222, “Synthesis and anticancer activity of N-bis(trifluoromethyl)alkyl-N'-thiazolyl and N-bis(trifluoromethyl)alkyl-N'-benzothiazolyl ureas” (2009)

Tests used:
Format in all cases: functional
[1] = test system: MDA-MB-231; assay: Anticancer activity against human MDA-MB-231 cells after 48 hrs by sulforhodamine B assay; conditions: MDA-MB-231, 48 h
In short: (§1)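 NCI 60-cell-line screen. Cells grown in RPMI 1640 with 5% FBS and 2 mM L-glutamine, plated at 5000–40,000 cells/well, and preincubated 24 h at 37 °C under 5% CO2. Compounds were taken from DMSO stocks and tested at five final concentrations, 10^-4 to 10^-8 M, for 48 h. Cells were TCA-fixed, stained with 0.4% SRB, and read at 515 nm. GI50, TGI and LC50 were derived as log molar values.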

[2] = test system: KM12; assay: Anticancer activity against human KM12 cells after 48 hrs by sulforhodamine B assay; conditions: KM12, 48 h; in short: as §1
[3] = test system: TK-10; assay: Anticancer activity against human TK10 cells after 48 hrs by sulforhodamine B assay; conditions: TK-10, 48 h
In short: (§2)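 NCI 60-cell-line panel; cells grown in RPMI 1640 with 5% FBS and 2 mM L-glutamine, plated at 5000–40,000 cells/well and preincubated 24 h at 37 °C, 5% CO2. Compounds came from DMSO stocks diluted in medium with gentamicin and were tested at five final concentrations, 10^-4 to 10^-8 M, for 48 h. Cells were fixed with TCA, stained with SRB and read at 515 nm. GI50, TGI and LC50 were derived as log molar values.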

[4] = test system: SF-268; assay: Anticancer activity against human SF268 cells after 48 hrs by sulforhodamine B assay; conditions: SF-268, 48 h; in short: as §1
[5] = test system: T47D; assay: Anticancer activity against human T47D cells after 48 hrs by sulforhodamine B assay; in short: as §2
[6] = test system: SF-268; assay: Anticancer activity against human SF268 cells assessed as cell growth at 100 uM after 48 hrs by Alamar blue assay relative to control; conditions: SF-268, 48 h, read-out: Activity
In short: (§3)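 NCI one-dose pre-test on MCF7, NCI-H460 and SF-268. Cells were inoculated and preincubated, then exposed to a single 10^-4 M concentration for 48 h. End-point was alamar blue. Results are percent growth versus untreated control cells, with negative values indicating cell kill.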

[7] = test system: NCI-H460; assay: Anticancer activity against human NCI-H460 cells assessed as cell growth at 100 uM after 48 hrs by Alamar blue assay relative to control; conditions: NCI-H460, 48 h, read-out: Activity; in short: as §3
[8] = test system: MOLT-4; assay: Anticancer activity against human MOLT4 cells after 48 hrs by sulforhodamine B assay; conditions: MOLT-4, 48 h; in short: as §1
[9] = test system: MCF7; assay: Anticancer activity against human MCF7 cells assessed as cell growth at 100 uM after 48 hrs by Alamar blue assay relative to control; conditions: MCF7, 48 h, read-out: Activity; in short: as §3
[10] = Anticancer activity against human RPMI8266 cells after 48 hrs by sulforhodamine B assay; in short: as §1
[11] = test system: NCI-H460; assay: Anticancer activity against human NCI-H460 cells after 48 hrs by sulforhodamine B assay; conditions: NCI-H460, 48 h; in short: as §1
[12] = test system: SW-620; assay: Anticancer activity against human SW620 cells after 48 hrs by sulforhodamine B assay; conditions: SW-620, 48 h; in short: as §2
[13] = test system: COLO 205; assay: Anticancer activity against human COLO205 cells after 48 hrs by sulforhodamine B assay; conditions: COLO 205, 48 h; in short: as §1
[14] = test system: HOP-62; assay: Anticancer activity against human HOP62 cells after 48 hrs by sulforhodamine B assay; conditions: HOP-62, 48 h; in short: as §1
[15] = test system: NCI-H322M; assay: Anticancer activity against human NCI-H322M cells after 48 hrs by sulforhodamine B assay; in short: as §1
[16] = test system: HL-60(TB); assay: Anticancer activity against human HL-60(TB) cells after 48 hrs by sulforhodamine B assay; conditions: HL-60, 48 h
In short: (§4)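 NCI 60-cell-line screen. Cells were grown in RPMI 1640 with 5% FBS and 2 mM L-glutamine, seeded at 5000–40,000 cells/well and preincubated 24 h at 37 °C, 5% CO2. Compounds in DMSO were diluted in medium with gentamicin and tested at five concentrations (10^-4 to 10^-8 M) for 48 h. Cells were then fixed with TCA, stained with SRB and read at 515 nm.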

[17] = test system: K562; assay: Anticancer activity against human K562 cells after 48 hrs by sulforhodamine B assay; conditions: K562, 48 h; in short: as §1
[18] = test system: NCI-H23; assay: Anticancer activity against human NCI-H23 cells after 48 hrs by sulforhodamine B assay; conditions: NCI-H23, 48 h; in short: as §4

O=C(Nc1nc2ccccc2s1)NC(C(F)(F)F)C(F)(F)F
GI50 [1]: 22.4 µM | GI50 [2]: 29.5 µM | GI50 [3]: 31.6 µM | GI50 [4]: 29.5 µM | GI50 [5]: 17 µM | growth at 100 µM [6]: -39% | growth at 100 µM [7]: -74% | GI50 [8]: 29.5 µM | growth at 100 µM [9]: -10% | GI50 [10]: 33.9 µM | GI50 [11]: 22.4 µM | GI50 [12]: 33.9 µM | GI50 [13]: 17.8 µM | GI50 [14]: 38 µM | GI50 [15]: 18.2 µM | GI50 [16]: 26.3 µM | GI50 [17]: 25.1 µM

CCC(NC(=O)Nc1nccs1)(C(F)(F)F)C(F)(F)F
GI50 [1]: 85.1 µM | GI50 [2]: 46.8 µM | GI50 [3]: 31.6 µM | GI50 [4]: 60.3 µM | GI50 [5]: 38.9 µM | growth at 100 µM [6]: 40% | growth at 100 µM [7]: 6% | GI50 [8]: 30.9 µM | growth at 100 µM [9]: 20% | GI50 [11]: 38.9 µM | GI50 [12]: 83.2 µM | GI50 [13]: 74.1 µM | GI50 [14]: > 100 µM | GI50 [15]: > 100 µM | GI50 [17]: 34.7 µM

O=c1[nH]cc(F)c(=O)[nH]1 [FLUOROURACIL]
GI50 [1]: 6.61 µM | GI50 [2]: 0.214 µM | GI50 [3]: 1.12 µM | GI50 [4]: 1.58 µM | GI50 [5]: 8.13 µM | GI50 [8]: 0.355 µM | GI50 [11]: 0.0562 µM | GI50 [12]: 0.933 µM | GI50 [13]: 0.158 µM | GI50 [14]: 0.398 µM | GI50 [15]: 0.178 µM | GI50 [18]: 0.331 µM | GI50 [16]: 2.29 µM | GI50 [17]: 3.55 µM

CNC(=O)Nc1ccccc1
GI50 [1]: 100 µM | GI50 [2]: 100 µM | GI50 [3]: 100 µM | GI50 [4]: 100 µM | GI50 [5]: 100 µM | GI50 [8]: 100 µM | GI50 [10]: 100 µM | GI50 [11]: 100 µM | GI50 [12]: 100 µM | GI50 [13]: 100 µM | GI50 [14]: 100 µM | GI50 [15]: 100 µM | GI50 [18]: 100 µM | GI50 [16]: 100 µM | GI50 [17]: 100 µM

O=C(Nc1nccs1)NC(C(F)(F)F)C(F)(F)F
GI50 [1]: 58.9 µM | GI50 [2]: 39.8 µM | GI50 [3]: 51.3 µM | GI50 [4]: 29.5 µM | GI50 [5]: 45.7 µM | growth at 100 µM [6]: 20% | growth at 100 µM [7]: 22% | GI50 [8]: 40.7 µM | growth at 100 µM [9]: 35% | GI50 [11]: 34.7 µM | GI50 [12]: > 100 µM | GI50 [13]: 52.5 µM | GI50 [14]: > 100 µM | GI50 [15]: 87.1 µM | GI50 [16]: 72.4 µM | GI50 [17]: 36.3 µM

CC(NC(=O)Nc1nc2ccccc2s1)(C(F)(F)F)C(F)(F)F
GI50 [1]: 34.7 µM | GI50 [2]: 46.8 µM | GI50 [3]: 49 µM | GI50 [4]: 29.5 µM | GI50 [5]: 38 µM | growth at 100 µM [6]: 28% | growth at 100 µM [7]: 43% | GI50 [8]: 18.2 µM | growth at 100 µM [9]: 62% | GI50 [10]: 38.9 µM | GI50 [11]: 24.5 µM | GI50 [12]: 45.7 µM | GI50 [13]: 38 µM | GI50 [14]: 31.6 µM | GI50 [15]: 26.9 µM | GI50 [16]: 97.7 µM | GI50 [17]: 17 µM

CCC(NC(=O)Nc1nc2ccccc2s1)(C(F)(F)F)C(F)(F)F
GI50 [1]: 16.2 µM | GI50 [2]: 20.4 µM | GI50 [3]: 21.9 µM | GI50 [4]: 17 µM | GI50 [5]: 15.5 µM | growth at 100 µM [6]: -94% | growth at 100 µM [7]: -93% | GI50 [8]: 29.5 µM | growth at 100 µM [9]: -79% | GI50 [11]: 21.4 µM | GI50 [12]: 20.9 µM | GI50 [13]: 16.2 µM | GI50 [14]: 17.8 µM | GI50 [15]: 25.7 µM | GI50 [17]: 23.4 µM
